Source: ChEMBL document CHEMBL1268908, “Design, synthesis, radiolabeling, and in vivo evaluation of carbon-11 labeled N-[2-[4-(3-cyanopyridin-2-yl)piperazin-1-yl]ethyl]-3-methoxybenzamide, a potential positron emission tomography tracer for the dopamine D(4) receptors” (J Med Chem, 2010)
The source made the active and inactive calls. The calls are words filed in the database; no cut-off is given here.

Assays:
D(4) dopamine receptor = biological target: T1, D(4) dopamine receptor (Rattus norvegicus, UniProt P30729); test: Displacement of [3H]MSP from rat dopamine D4 receptor expressed in HEK293 cells after 90 mins by scintillation counting; format: cell-based
T1 sequence (P30729 whole entry): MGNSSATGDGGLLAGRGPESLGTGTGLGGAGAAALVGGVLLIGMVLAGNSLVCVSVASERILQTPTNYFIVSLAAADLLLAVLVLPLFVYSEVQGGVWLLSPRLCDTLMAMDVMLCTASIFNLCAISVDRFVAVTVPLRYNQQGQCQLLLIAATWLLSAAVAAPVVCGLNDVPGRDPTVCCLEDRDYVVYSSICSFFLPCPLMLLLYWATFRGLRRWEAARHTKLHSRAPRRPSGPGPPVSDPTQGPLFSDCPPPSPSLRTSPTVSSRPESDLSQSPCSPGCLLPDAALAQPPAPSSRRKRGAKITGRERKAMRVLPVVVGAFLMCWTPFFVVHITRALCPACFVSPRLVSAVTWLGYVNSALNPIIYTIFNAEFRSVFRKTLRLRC
Outline: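 Competition binding on fresh membranes from HEK293 cells stably expressing rat D4 receptor, with about […] [3H]methylspiperone for 90 min at 25 °C in 50 mM Tris pH 7.4; (+)-butaclamol defined nonspecific binding. Filtered and scintillation counted. IC50 converted to Ki by Cheng–Prusoff; triplicates, 3–4 experiments.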

[1] = Lipophilicity, log P of the compound; format: physicochemical; conditions: octanol/water
[2] = biological target: D(2) dopamine receptor (Rattus norvegicus) (UniProt P61169); test: Displacement of [3H]MSP from rat dopamine D2L receptor expressed in HEK293 cells at 1 uM after 90 mins by scintillation counting; format: cell-based
Outline: (§1)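 HEK293 membranes stably expressing rat D2 or human 5-HT1A, 5-HT2A or 5-HT2C receptors, used fresh. Incubated 90 min at 25 °C in 50 mM Tris pH 7.4 with about […] radioligand and 1 μM compound (DMSO or DMF stock diluted ≥1:1000). Nonspecific binding defined by (+)-butaclamol for D2, NAN-190 for 5-HT1A and mianserin for 5-HT2A/2C. PEI-GF/C filtration, scintillation count; % displacement from triplicates, 3–4 repeats.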

[3] = Dissociation constant, pKa of the compound; format: physicochemical
[4] = biological target: Sigma non-opioid intracellular receptor 1 (Homo sapiens) (UniProt Q99720); test: Displacement of [3H](+)-pentazocine from human sigma 1 receptor expressed in MCF7 cells at 1 uM after 180 mins by scintillation counting; format: cell-based
Outline: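 Membranes from MCF-7 cells stably expressing cloned human σ1 receptor, 0.01–0.05 mg/mL protein, in 50 mM Tris pH 8.0. Incubated 180 min at 37 °C with shaking with 1 nM [3H]-(+)-pentazocine and 1 μM compound; BD1063 defined nonspecific binding. Filtered on PEI-treated GF/C, washed with ice-cold buffer, scintillation counted; triplicates, 3–4 experiments.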

Plasma = test: Drug level in CD1 mouse plasma at 10 mg/kg, ip after 30 to 60 mins; format: ADME, organism-based; parameters: dose 10 mg/kg, route intraperitoneal; conditions: in vivo
Outline: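 Male CD1 mice, 25–30 g, given 10 mg/kg ip in ethanol/PEG 40/saline (10:40:50). Killed at 15–240 min. Plasma (0.2 mL) alkalinised and extracted into dichloromethane with a 1-(2-thiazolyl)piperazine internal standard, then run on gradient reversed-phase HPLC-UV at 264 nm; quantification limit about 100 ng/mL. Mean ± SD, n = 3.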

[5] = biological target: T2, 5-hydroxytryptamine receptor 2C (Homo sapiens) (UniProt P28335); test: Displacement of [3H]mesulergine from human 5HT2C receptor expressed in HEK293 cells at 1 uM after 90 mins by scintillation counting; format: cell-based; outline: as §1
T2 sequence (whole entry): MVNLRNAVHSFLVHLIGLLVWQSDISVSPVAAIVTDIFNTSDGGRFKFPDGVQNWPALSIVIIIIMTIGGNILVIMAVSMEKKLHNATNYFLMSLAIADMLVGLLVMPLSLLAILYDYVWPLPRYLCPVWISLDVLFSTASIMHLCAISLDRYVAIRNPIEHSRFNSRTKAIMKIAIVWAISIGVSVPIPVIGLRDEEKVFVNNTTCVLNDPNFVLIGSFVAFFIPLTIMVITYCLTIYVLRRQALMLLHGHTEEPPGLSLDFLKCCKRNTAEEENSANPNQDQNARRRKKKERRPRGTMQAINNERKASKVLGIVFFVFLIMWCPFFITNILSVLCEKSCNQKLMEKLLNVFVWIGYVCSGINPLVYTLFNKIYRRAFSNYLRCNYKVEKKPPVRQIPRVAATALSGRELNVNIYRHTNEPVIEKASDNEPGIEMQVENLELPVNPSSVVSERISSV

[6] = Drug level in CD1 mouse plasma at 10 mg/kg, ip after 30 mins; format: ADME, organism-based; parameters: dose 10 mg/kg, route intraperitoneal; conditions: read-out: Drug uptake
[7] = biological target: Cannabinoid receptor 1 (Rattus norvegicus) (UniProt P20272); test: Displacement of [3H]CP55940 from CB1 receptor in rat brain at 1 uM after 180 mins by scintillation counting
[8] = biological target: D(3) dopamine receptor (Homo sapiens) (UniProt P35462); test: Displacement of [3H]MSP from human dopamine D3 receptor expressed in CHO-K1 cells at 1 uM after 90 mins by scintillation counting; format: cell-based
Outline: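 Frozen CHO-K1 membranes carrying human D3 receptor, incubated with about […] [3H]methylspiperone and 1 μM compound for 90 min at 25 °C in 50 mM Tris pH 7.4. Nonspecific binding defined with 5 μM 7-OH-DPAT. Filtered on PEI-treated GF/C and scintillation counted; triplicate points, experiment repeated 3–4 times.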

[9] = biological target: T3, 5-hydroxytryptamine receptor 1A (Homo sapiens) (UniProt P08908); test: Displacement of [3H]MPPF from human 5HT1A receptor expressed in HEK293 cells at 1 uM after 90 mins by scintillation counting; format: cell-based; outline: as §1
T3 sequence (whole entry): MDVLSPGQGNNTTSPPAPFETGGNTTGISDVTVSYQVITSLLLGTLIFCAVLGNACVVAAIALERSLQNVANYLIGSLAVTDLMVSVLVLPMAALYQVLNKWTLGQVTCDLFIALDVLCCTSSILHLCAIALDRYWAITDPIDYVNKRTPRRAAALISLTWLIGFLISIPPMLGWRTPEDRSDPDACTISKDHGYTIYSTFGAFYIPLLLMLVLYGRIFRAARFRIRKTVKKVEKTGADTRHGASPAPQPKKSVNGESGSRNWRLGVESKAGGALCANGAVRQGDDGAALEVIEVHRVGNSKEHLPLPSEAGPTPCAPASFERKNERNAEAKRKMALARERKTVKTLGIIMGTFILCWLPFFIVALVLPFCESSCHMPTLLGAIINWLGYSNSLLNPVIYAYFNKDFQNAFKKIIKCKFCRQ

[10] = biological target: T4, D(4) dopamine receptor (Rattus norvegicus) (UniProt P30729); test: Agonist activity at rat dopamine D4 receptor expressed in HEK293 cells assessed as decrease in forskolin-stimulated levels of cAMP accumulation up to 10 uM; format: functional, cell-based
T4 sequence (whole entry): T1 sequence (P30729 whole entry)

[11] = biological target: 5-hydroxytryptamine receptor 2A (Homo sapiens) (UniProt P28223); test: Displacement of [3H]MSP from human 5HT2A receptor expressed in HEK293 cells at 1 uM after 90 mins by scintillation counting; format: cell-based; outline: as §1
[12] = Drug level in CD1 mouse brain at 10 mg/kg, ip after 30 mins; format: ADME, organism-based; parameters: dose 10 mg/kg, route intraperitoneal; conditions: read-out: Drug uptake
[13] = Distribution coefficient, log D of the compound at pH 7.4; format: physicochemical; conditions: octanol/water
[14] = Drug level in CD1 mouse plasma at 10 mg/kg, ip after 15 mins; format: ADME, organism-based; parameters: dose 10 mg/kg, route intraperitoneal; conditions: read-out: Drug uptake
[15] = Drug level in CD1 mouse brain at 10 mg/kg, ip after 15 mins; format: ADME, organism-based; parameters: dose 10 mg/kg, route intraperitoneal; conditions: read-out: Drug uptake

Chain of D(2) dopamine receptor (Rattus norvegicus) (P61169 whole entry): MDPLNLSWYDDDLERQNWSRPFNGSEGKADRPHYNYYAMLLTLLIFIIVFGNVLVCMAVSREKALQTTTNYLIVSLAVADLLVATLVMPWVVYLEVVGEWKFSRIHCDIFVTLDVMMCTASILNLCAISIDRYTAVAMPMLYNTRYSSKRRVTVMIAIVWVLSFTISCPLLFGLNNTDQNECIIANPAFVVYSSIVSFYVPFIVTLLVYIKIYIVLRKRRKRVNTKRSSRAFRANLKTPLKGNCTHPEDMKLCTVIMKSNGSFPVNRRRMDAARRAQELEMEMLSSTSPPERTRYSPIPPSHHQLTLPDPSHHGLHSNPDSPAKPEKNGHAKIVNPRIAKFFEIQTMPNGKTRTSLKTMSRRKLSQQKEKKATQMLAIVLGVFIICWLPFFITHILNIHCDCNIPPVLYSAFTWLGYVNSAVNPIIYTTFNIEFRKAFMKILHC
Chain of Sigma non-opioid intracellular receptor 1 (Homo sapiens) (Q99720 whole entry): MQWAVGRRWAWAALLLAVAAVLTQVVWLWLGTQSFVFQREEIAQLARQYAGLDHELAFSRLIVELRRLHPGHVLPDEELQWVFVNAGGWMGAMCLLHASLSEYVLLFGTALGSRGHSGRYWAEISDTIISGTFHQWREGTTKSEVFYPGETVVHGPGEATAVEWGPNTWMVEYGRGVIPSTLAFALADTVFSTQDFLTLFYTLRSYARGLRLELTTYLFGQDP
Chain of D(3) dopamine receptor (Homo sapiens) (P35462 whole entry): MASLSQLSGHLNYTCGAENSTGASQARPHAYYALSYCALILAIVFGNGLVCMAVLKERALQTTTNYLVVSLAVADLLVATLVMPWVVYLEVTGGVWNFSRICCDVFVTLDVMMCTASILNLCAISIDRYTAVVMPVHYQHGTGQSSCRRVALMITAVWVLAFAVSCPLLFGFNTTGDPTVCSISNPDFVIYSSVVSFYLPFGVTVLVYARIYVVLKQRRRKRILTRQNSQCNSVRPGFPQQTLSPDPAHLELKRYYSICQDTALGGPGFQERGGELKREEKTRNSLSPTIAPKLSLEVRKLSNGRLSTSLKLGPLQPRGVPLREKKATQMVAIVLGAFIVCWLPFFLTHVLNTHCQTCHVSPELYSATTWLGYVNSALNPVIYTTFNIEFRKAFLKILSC
Chain of Cannabinoid receptor 1 (Rattus norvegicus) (P20272 whole entry): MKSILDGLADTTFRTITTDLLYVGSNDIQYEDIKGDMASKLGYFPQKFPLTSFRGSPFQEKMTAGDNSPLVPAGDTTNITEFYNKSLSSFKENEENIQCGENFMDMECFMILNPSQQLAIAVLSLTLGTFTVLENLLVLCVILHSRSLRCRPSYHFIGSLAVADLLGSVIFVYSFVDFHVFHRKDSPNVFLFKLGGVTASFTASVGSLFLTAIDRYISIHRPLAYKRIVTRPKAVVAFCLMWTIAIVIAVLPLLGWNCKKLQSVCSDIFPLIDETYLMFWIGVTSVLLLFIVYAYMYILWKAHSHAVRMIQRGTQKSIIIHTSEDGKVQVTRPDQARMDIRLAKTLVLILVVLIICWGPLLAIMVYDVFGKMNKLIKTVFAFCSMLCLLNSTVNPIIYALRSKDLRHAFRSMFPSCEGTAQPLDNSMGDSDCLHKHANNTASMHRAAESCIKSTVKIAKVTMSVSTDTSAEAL
Chain of 5-hydroxytryptamine receptor 2A (Homo sapiens) (P28223 whole entry): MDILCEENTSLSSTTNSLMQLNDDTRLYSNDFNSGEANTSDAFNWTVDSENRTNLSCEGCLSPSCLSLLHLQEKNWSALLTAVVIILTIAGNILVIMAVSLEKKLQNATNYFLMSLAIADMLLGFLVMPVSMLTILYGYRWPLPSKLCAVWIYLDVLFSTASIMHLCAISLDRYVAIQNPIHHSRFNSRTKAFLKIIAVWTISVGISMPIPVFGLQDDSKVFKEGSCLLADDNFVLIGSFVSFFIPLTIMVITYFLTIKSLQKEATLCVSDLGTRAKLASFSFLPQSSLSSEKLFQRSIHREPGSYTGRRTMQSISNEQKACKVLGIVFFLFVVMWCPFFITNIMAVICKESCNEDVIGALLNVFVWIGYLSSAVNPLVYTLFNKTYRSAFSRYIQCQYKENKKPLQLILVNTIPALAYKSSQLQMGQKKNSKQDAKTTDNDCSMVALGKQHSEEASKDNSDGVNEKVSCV

SMILES	Ki (D(4) dopamine receptor) [nM]	logP [1]	Activity [2] [%]	pKa [3]	Activity [4] [%]	other results
O=C(NCCN1CCN(c2ccc(Cl)cc2)CC1)c1ccc(F)cc1	1.76	3.75	48	6.46	29	–
COc1cccc(C(=O)NCCN2CCN(c3ncccc3C#N)CC2)c1	1.52	2.55	4.4	6.71	8.3	Drug uptake (Plasma): 0.1 µg/mL; Activity [5]: 3.2%; concentration at 0.5 h [6]: 370 ng/mL; Activity [7]: 6.5%; Activity [8]: 5.1%; Activity [9]: 9.3%; Activity [10]: Active; Activity [11]: 24%; concentration at 0.5 h [12]: 140 ng/g
COc1cccc(C(=O)NCCN2CCN(c3ccc(Cl)cc3)CC2)c1	4.97	–	7.8	6.19	22	–
N#Cc1ccc(N2CCN(CCNC(=O)c3ccc(F)cc3)CC2)cc1	32.7	3.07	0	6.43	4.6	–
O=C(NCCN1CCN(c2noc3ccccc23)CC1)c1ccc(F)cc1	0.34	3.79	89	6.43	21	logD [13]: 3.75
COc1cccc(C(=O)NCCN2CCN(c3ccc(C#N)cc3)CC2)c1	63.9	–	0	–	27	–
COc1cccc(C(=O)NCCN2CCN(c3noc4ccccc34)CC2)c1	1.93	–	84	6.24	13	–
Cc1ccc(N2CCN(CCNC(=O)c3ccc(F)cc3)CC2)cc1	2.64	–	29	6.31	21	–
COc1cccc(C(=O)NCCN2CCN(c3ccc(C)cc3)CC2)c1	–	–	–	6.46	7.2	logD [13]: 2.78
O=C(NCCN1CCN(c2ccc(Cl)cn2)CC1)c1ccc(F)cc1	2.92	3.42	43	6.58	33	–
COc1cccc(C(=O)NCCN2CCN(c3ccc(Cl)cn3)CC2)c1	–	3.29	–	6.45	15	–
N#Cc1cccnc1N1CCN(CCNC(=O)c2ccc(F)cc2)CC1	0.93	2.37	32	6.4	1	Drug uptake (Plasma): < 0.1 µg/mL; Activity [5]: 0%; Activity [7]: 9.9%; concentration at 0.25 h [14]: 130 ng/mL; Activity [8]: 7.2%; Activity [9]: 29%; concentration at 0.25 h [15]: 470 ng/g; Activity [10]: Active; Activity [11]: 53%
